Measured values gathered from unrelated publications.
Each line is one published result; the experiments were not run side by side.
Target: Serine/threonine-protein kinase Nek11 (NEK11, Homo sapiens, UniProt Q8NG66)
One construct used (Q8NG66 1-645): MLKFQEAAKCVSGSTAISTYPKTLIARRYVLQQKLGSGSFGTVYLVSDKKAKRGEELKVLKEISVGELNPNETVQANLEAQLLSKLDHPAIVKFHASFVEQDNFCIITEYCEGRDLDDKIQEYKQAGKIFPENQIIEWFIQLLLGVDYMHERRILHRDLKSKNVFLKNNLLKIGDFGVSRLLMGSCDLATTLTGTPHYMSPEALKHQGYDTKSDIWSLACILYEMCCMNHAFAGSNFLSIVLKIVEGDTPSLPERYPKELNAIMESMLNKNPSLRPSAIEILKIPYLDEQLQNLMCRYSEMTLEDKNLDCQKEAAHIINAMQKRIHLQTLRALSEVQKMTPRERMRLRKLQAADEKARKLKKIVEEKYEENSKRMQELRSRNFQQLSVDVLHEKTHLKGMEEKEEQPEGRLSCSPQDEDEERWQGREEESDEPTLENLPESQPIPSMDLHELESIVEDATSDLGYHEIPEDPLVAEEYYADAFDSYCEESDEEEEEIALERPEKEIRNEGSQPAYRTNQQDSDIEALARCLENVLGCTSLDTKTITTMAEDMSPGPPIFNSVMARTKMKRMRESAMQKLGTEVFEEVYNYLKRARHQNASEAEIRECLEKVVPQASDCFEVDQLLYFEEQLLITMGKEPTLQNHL

SMILES	test	conditions	remaining binding [%]
O=C(N[C@H]1CCCCC/C=C\C2C[C@@]2(C(=O)O)NC(=O)[C@@H]2C[C@@H](Oc3ccncc3)CN2C1=O)OC1CCCC1 (some centres unmarked)	binding, competition with immobilised ligand	1 µM	100
O=C(c1ccc(Nc2ncc(Cl)c(-c3ccc(Cl)s3)n2)cc1)N1CCC(N2CCCC2)CC1	binding, competition with immobilised ligand	1 µM	100
CS(=O)(=O)NCC[C@H](NC(=O)c1cncc2c1cnn2-c1ccc(F)cc1)c1ccnc(S(C)(=O)=O)c1	cell-free assay, competition with immobilised ligand	1 µM	100
COc1cnc(Nc2cccc(S(N)(=O)=O)c2)nc1N1CCN(c2ccccc2)CC1	binding, competition with immobilised ligand	1 µM	90
O=C(NCCCN1CCOCC1)c1ccc(Nc2nccc(-c3cc4ccccc4s3)n2)cc1	binding, competition with immobilised ligand	1 µM	75
C=CC(=O)N1CCC(C(=O)NCC(=O)N2CCN(c3nc(-c4cnc(N)nc4C(F)F)nc(N4CCOCC4)n3)CC2)CC1	binding, competition with immobilised ligand	1 µM	69
Cc1cnc(Nc2ccc(C(=O)N3CCC(N4CCCC4)CC3)cc2)nc1-c1cc2ccccc2s1	binding, competition with immobilised ligand	1 µM	64
C[C@@H]1CCN(c2nccc(-c3cnn4ncccc34)n2)C1	binding	1 µM	90
COc1ncc2cc3ccccc3nc2c1C#N	cell-free assay, competition with immobilised ligand	5 µM	60
O=C(NCC1CCOCC1)c1n[nH]cc1NC(=O)c1c(F)cccc1F	binding, competition with immobilised ligand	1 µM	91
N[C@H]1CCN(c2nccc(-c3cnn4ncccc34)n2)C1	binding	1 µM	71
COc1ccc2c(c1)O[C@H](c1ccc(OC)c(OC)c1)C[C@@H]2NC(=O)C1(c2ccc3c(c2)OC(F)(F)O3)CC1	cell-free assay, competition with immobilised ligand	1 µM	88
CN(c1nccc(-c2cnn3ncccc23)n1)C1CC1	binding	1 µM	100
Cc1cc(-n2nc(Cc3cc(F)cc(C(F)(F)F)c3)nc2C)ccc1C(N)=O	cell-free assay, competition with immobilised ligand	1 µM	100
CC1CCCN1c1nccc(-c2cnn3ncccc23)n1 (centres unmarked)	binding	1 µM	100
C[C@@H](c1ccc(-n2cnc3c(N)ncnc32)cc1)N1CCc2nn(C)c(Cc3ccccc3)c2C1=O	binding, competition with immobilised ligand	0.1 µM	78
O=S(=O)(NC1CCC(c2cc(F)ccc2F)(S(=O)(=O)c2ccc(Cl)cc2)CC1)C(F)(F)F (centres unmarked)	cell-free assay, competition with immobilised ligand	1 µM	100
CN(C)c1nccc(-c2cnn3ncccc23)n1	binding	1 µM	100
CC(=O)C1=C(C)N(c2cccc(C(F)(F)F)c2)C(=O)N[C@@H]1c1ccc(C#N)nc1	cell-free assay, competition with immobilised ligand	1 µM	100
COc1ccnn2ncc(-c3ccnc(N(C)C)n3)c12	binding	1 µM	100
